Source: PubChem (several laboratories)
Sampled rows, rich in hits. Any-hit rate of the full collection: about 2.5%.
ADAM17 inh = ADAM17 inhibitors, primary screen, biochemical, QFRET | Disintegrin and metalloproteinase domain-containing protein 17 (Homo sapiens), P78536 | recombinant ADAM17, EDANS/DABCYL FRET peptide cleavage | inhibition, % at 6.95 µM | 370,000 compounds, 0.83% hits;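 active = inhibition above the mean of compounds lying between control limits plus 3 SD, set per campaign, cut at about 8.5% in these data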
ADAM10 inh = human ADAM10 inhibitors, primary screen, biochemical, QFRET, HTS; Disintegrin and metalloproteinase domain-containing protein 10 (Homo sapiens), O14672; recombinant ADAM10, EDANS/DABCYL FRET peptide cleavage, 3 h; inhibition, % at 7 µM; 370,000 compounds, 0.62% hits;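 active = inhibition above a per-campaign cutoff equal to the mean of compounds falling between control-based bounds plus 3 SD, cut at about 20% in these data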
NR2E3 ag-1 = inhibitors of NR2E3-RetCOR corepressor binding, primary screen, NR2E3 agonist project, biochemical, TR-FRET, GST-NR2E3, biotin-RetCOR. Photoreceptor-specific nuclear receptor (Homo sapiens), Q9Y5X4. inhibition of corepressor binding, % at 4.78 µM. 1536-well. AID 2300, 2010. 320,000 compounds, 0.12% hits;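 active = percent inhibition above the cutoff of mean plus 3 SD of all tested compounds, set per screening campaign, cut at about 20% in these data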
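System: GST-tagged NR2E3 plus biotinylated RetCOR corepressor; Amount: 1.35 nM GST-tagged NR2E3 final; Dosing: single nominal compound dose of 4.8 µM; Schedule: 5 h incubation at 4 °C; Technique: TR-FRET with europium anti-GST and streptavidin-D2, 340 nm excitation; Controls: biotin wells as high control, 0.6% DMSO wells as low control.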
NR2E3 ag-2 = NR2E3 agonists in two-hybrid cells, primary screen, cell-based, luminescence, CHO-S, Gal4-NCOR/VP16-NR2E3; inhibition of corepressor binding, % at 3.98 µM; Photoreceptor-specific nuclear receptor (Homo sapiens), Q9Y5X4; AID 602229, 2012; 360,000 compounds, 0.35% hits; luciferase;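 active = inhibition above the mean of all tested compounds plus 3 SD, cut at about 70% in these data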;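 note: higher means lower luciferase signal from less NR2E3 corepressor binding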
JMJD2C inh = inhibitors of GASC-1 histone demethylase, primary screen, biochemical, fluorescence, DELFIA europium. Lysine-specific demethylase 4C (Homo sapiens), Q9H3R0. GST-JMJD2C(1-420) H3K9me3 demethylation. inhibition, % at 2.35 µM. 330,000 compounds, 0.069% hits. AID 2099, 2009;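 active = more than half of a compound's replicate wells show inhibition beyond 50%, single wells judged on their own value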;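 note: signal counts dimethyl H3K9 product captured on neutravidin plate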
KLK7 zymogen act = proKLK7 zymogen activators, primary screen, biochemical, fluorescence intensity; Kallikrein-7 (Homo sapiens), P49862; purified proKLK7, EDANS-DABCYL substrate fluorescence; 100% is mature enzyme control, 0% vehicle; activation, % at 7 µM; 370,000 compounds, 0.9% hits; AID 652039, 2013;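 active = activation above the mean of all tested compounds plus 3 SD, computed per campaign excluding outliers beyond control limits, cut at about 13% in these data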
Target sequence (P49862 whole entry, looked up): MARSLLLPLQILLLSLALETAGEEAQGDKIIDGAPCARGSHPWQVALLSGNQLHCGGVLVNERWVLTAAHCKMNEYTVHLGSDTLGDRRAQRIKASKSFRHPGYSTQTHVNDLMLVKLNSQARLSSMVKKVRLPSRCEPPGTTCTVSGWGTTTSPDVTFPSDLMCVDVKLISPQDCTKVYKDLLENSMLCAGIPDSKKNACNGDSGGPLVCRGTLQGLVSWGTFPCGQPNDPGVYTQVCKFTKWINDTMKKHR
KLK7 act conf = proKLK7 zymogen activators, confirmation, biochemical, fluorescence intensity, triplicate | 3,200 compounds, 68% hits | activation, % at 7 µM | AID 686949, 2013 | purified proKLK7, EDANS-DABCYL substrate fluorescence; scaled: vehicle 0, mature enzyme 100 | shares compounds with KLK7 zymogen act;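 active = activation, as change over the incubation, above the mean of all tested compounds plus 3 SD, cut at about 13% in these data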
EDANS-DABCYL int = EDANS-DABCYL substrate optical interference, artefact control for kallikrein-7 zymogen activator project, biochemical, fluorescence intensity, high throughput. 3,200 compounds, 80% hits. shares compounds with KLK7 zymogen act. no enzyme, 4 h; solvent 0%, active enzyme control 100%. activation, % at 7 µM. AID 686952, 2013;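 active = activation above the all-compound mean plus 3 SD, ignoring values outside control-based bounds, cut at about 4.8% in these data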;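 note: value is the 4 h activation minus the activation read at time zero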
A number is an active result; n = inactive; x = no result shown.

SMILES | ADAM17 inh | ADAM10 inh | NR2E3 ag-1 | NR2E3 ag-2 | JMJD2C inh | KLK7 zymogen act | KLK7 act conf | EDANS-DABCYL int
N#Cc1cc(C(=O)c2cc(F)ccc2O)cn(-c2nccs2)c1=O | n | n | n | n | n | 25 | 42 | 46
Cc1ccc(CNS(=O)(=O)c2ccc3c(c2)CCN3C(=O)C2CCC2)cc1 | n | n | n | n | n | n | x | x
O=C(Nc1ncc2c(n1)-c1ccccc1CC2)C1CC1 | n | n | n | n | n | n | x | x
O=C(c1cccn2c(=O)c3ccccc3nc12)N1CCN(Cc2ccc3c(c2)OCO3)CC1 | n | n | n | n | n | 15 | 22 | 28
O=C(COC(=O)c1ccccc1NCCO)NCc1cccs1 | n | n | n | n | n | 18 | 19 | 21
Cc1cc(OC(C)C(=O)NCc2ccccn2)c2c(C)cc(=O)oc2c1 (stereo unspecified) | n | n | n | n | n | 14.0 | n | 11.6
CCOC(=O)c1cnn2c(C(F)(F)F)cc(-c3ccco3)nc12 | n | n | n | n | n | 30.9 | 26.5 | 42.8
CN1C[C@]2(C=C3CCCCC3n3c(=O)n(-c4ccccc4)c(=O)n32)N(C(=O)OCc2ccccc2)C1=NC(=O)c1ccccc1 (stereo partly specified) | n | n | x | x | x | n | x | x
COc1cc2cc(CN(Cc3nnnn3Cc3ccccc3)CC3CCCO3)c(=O)[nH]c2cc1OC (stereo unspecified) | n | n | x | n | n | 41 | n | n
Cc1coc2c(C)c3oc(=O)c4c(c3cc12)CCCC4 | n | n | n | n | n | n | x | x
COCC(=O)Nc1ccc2c(c1)OCC(=O)N2Cc1ccc(C)cc1 | n | n | n | n | n | n | x | x
COc1ccc(NC(=O)CN2C(=O)c3cccc4cccc2c34)c(OC)c1 | n | n | n | n | n | 304 | 59 | 67
Cc1ccc(F)c(S(=O)(=O)NC(=O)C2(C)CCN2C(=O)CCC2CCCC2)c1 (stereo unspecified) | n | n | x | n | x | n | x | x
O=C(C[C@H]1C[C@H](C(=O)N2CCOCC2)[C@@]2(CCC3CCCC3)c3[nH]c4cc(-c5ccco5)ccc4c3CCN2C1=O)NCCN1CCOCC1 | n | n | x | n | x | 91 | 90 | 101
COc1ccc(C)c2sc(NC(=O)C3=COCCO3)nc12 | n | n | n | n | n | n | x | x
COc1ccc(-c2cn3nc(SCC(=O)NCC4CCCO4)ccc3n2)cc1 (stereo unspecified) | n | n | n | n | n | 95.2 | 52.0 | 69.5
Cc1ccsc1C1Nc2ccccc2-c2nc3ccccc3n21 (stereo unspecified) | n | n | n | n | n | 63.4 | n | n
CC1CCCCN1Cc1c(O)ccc2c(=O)c(-c3ccc(Br)cc3)coc12 (stereo unspecified) | n | n | x | n | n | n | x | x
COc1ccc(-c2cn3cccnc3n2)cc1NC(=O)c1ccc(Br)o1 | n | n | n | n | n | n | x | x
CN1CCN(C(=O)c2cc3c(=O)n4ccccc4nc3s2)CC1 | n | n | n | n | n | 48 | 70 | 71
COc1ccc(NC(=S)NC(NC(=O)c2cccc(Cl)c2)C(Cl)(Cl)Cl)c([N+](=O)[O-])c1 (stereo unspecified) | n | n | n | n | n | n | x | x
COC(=O)CN1C(=S)N(c2ccc(F)cc2)C(=O)C1CC(=O)Nc1ccc(F)cc1 (stereo unspecified) | n | n | n | n | n | n | x | x
COc1ccc(C2=CC(c3ccc(OC)c(OC)c3)n3nnnc3N2)c(OC)c1 (stereo unspecified) | n | n | n | n | n | 16 | n | n
